Assay results from ChEMBL document CHEMBL4334422, “Toxicities and beneficial protection of H2S donors based on nonsteroidal anti-inflammatory drugs” (Medchemcomm, 2019).
The source made the active and inactive calls. No cut-off for these calls is given here.

Experiments:
[1] = Toxicity in Wistar kyoto rat assessed as increase in heterochromatin in liver tissue at 10 mg/kg, ip administered for 14 days by TEM assay; assay type: organism-based; conditions: in vivo, 336 h
How it was run: (§1)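 After 14 days of daily intraperitoneal dosing at 10 mg/kg in WKY rats, with vehicle controls, liver and kidney were fixed in 4% glutaraldehyde. Ultrastructure was examined by transmission electron microscopy at 6000-, 10000- and 20000-fold magnification.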

[2] = Toxicity in Wistar kyoto rat assessed as swollen glomerular endothelial cells at 10 mg/kg, ip administered for 14 days by TEM assay; assay type: organism-based; conditions: in vivo, 336 h; how it was run: as §1
[3] = Toxicity in Wistar kyoto rat assessed as swollen gastric cell at 10 mg/kg, ip administered for 14 days by H and E staining based optical microscopic method; assay type: organism-based; conditions: in vivo, 336 h
How it was run: (§2)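 WKY rats, 3 per group, were dosed for 14 days, with the compound at 10 mg/kg per dose and the ibuprofen comparator at 6.1 mg/kg. Rats were anaesthetised with ether and killed by cervical dislocation. Stomach and intestine were sectioned at 5-10 µm, stained with haematoxylin and eosin, and examined by optical microscopy.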

[4] = Toxicity in Wistar kyoto rat assessed as reduction in intestinal mucosal congestion symptoms at 10 mg/kg, ip administered for 14 days by H and E staining based optical microscopic method; assay type: organism-based; conditions: in vivo, 336 h; how it was run: as §2
[5] = Cardiotoxicity in SHR rat assessed as myocardial fibers thickening at 10 mg/kg, ip administered for 14 days by H and E staining based microscopic assay; assay type: toxicity, organism-based; conditions: in vivo, 336 h
How it was run: (§3)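 SHRs were given 10 mg·kg⁻¹ intraperitoneally per day for 14 consecutive days, with an ibuprofen comparator and a normal control. Myocardial tissue was then removed. Sections were HE-stained for light microscopy and also examined by transmission electron microscopy at 6000, 10000 and 20000-fold.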

Rattus norvegicus [6] = assay: Cardioprotective activity in SHR rat assessed as change in muscle fiber nature at 10 mg/kg, ip administered for 14 days by TEM analysis; assay type: functional, organism-based; how it was run: as §3
Rattus norvegicus [7] = assay: Cardioprotective activity in SHR rat assessed as change in muscle fiber mitochondria at 10 mg/kg, ip administered for 14 days by TEM analysis; assay type: functional, organism-based; how it was run: as §3

Compound | Activity [1] | Activity [2] | Activity [3] | Activity [4] | Activity [5] | Activity (Rattus norvegicus [6]) | Activity (Rattus norvegicus [7])
CC(C)Cc1ccc(C(C)C(=O)Oc2ccc(C(N)=S)cc2)cc1 (configuration not stated) | Toxic | Toxic | Non-Toxic | Non-Toxic | Active | – | –
CC(=O)Nc1ccc(OC(=O)CCCCC2CCSS2)cc1 (configuration not stated) | – | – | – | – | – | Active | Active
